This note sets out measurements from ChEMBL document CHEMBL2203173 (J Med Chem, 2012).

The subject of this data set is Mus musculus. Nature of the data set: Toxicity in BALB/c nu/nu mouse xenografted with human DMS53 cells assessed as vacuolation at 8 mg/kg, iv administered for 5 days a week measured after 21 days by hematoxylin and eosin staining method. The data set is classed as organism-based, DMS-53. Details: dose 8 mg/kg, route intravenous. Conditions: in vivo, 504 h. The essentials:
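Nude mice with DMS-53 xenografts dosed by tail-vein iv injection in 30% propylene glycol/saline, starting at 100 mm3 tumour volume, 5 days/week for 21 days. Spleen, kidney, liver, heart, lungs and brain were stained with H&E, Perls' (Fe loading) and Gomori Trichrome (fibrosis) by standard methods, and an independent veterinary pathologist examined them.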

`CN(C(=S)NN=C(c1ccccn1)c1ccccn1)C1CCCCC1.Cl`: the Activity entry is “Toxic”.
